9 compounds from ChEMBL document CHEMBL1153346, “Structure-activity study of pentamidine analogues as antiprotozoal agents” (J Med Chem, 2009) can be followed below.

Each structure is given as a SMILES string. Calls of active or inactive are those of the source. The rule behind the calls is not given here.

Data set [1] in a line: Selectivity index, ratio of IC50 for rat L6 cells to IC50 for Leishmania donovani MHOM/SD/62/1S-CL2D axenic amastigotes. Type of data set: toxicity, cell-based. Particulars: read-out: Ratio IC50. Put shortly: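 Amastigotes: 6 × 10⁴ parasites/well with 2-fold dilutions, 72 h at 37 °C in 5% CO2. Growth read by tetrazolium CellTiter absorbance at 490 nm; IC50 from a four-parameter dose-response fit.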

Data set [2] is described as follows: Selectivity index, ratio of IC50 for rat L6 cells to IC50 for chloroquine-resistant Plasmodium falciparum K1. In kind it is toxicity, cell-based. Particulars: read-out: Ratio IC50. Put shortly: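 Ratio of L6 IC50 to K1 IC50. L6 cells: Alamar blue assay after 70 h, 37 °C. K1: [3H]-hypoxanthine incorporation in infected red cells over 48 + 24 h at 37 °C under low O2. IC50s from sigmoidal curves, two independent runs in duplicate.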

The test system of data set [3] is Trypanosoma brucei rhodesiense. Kind of data set: Antitrypanosomal activity against Trypanosoma brucei rhodesiense STIB900 trypomastigotes infected in NMRI mouse assessed as mouse survival at 10 mg/kg, ip administered from day 3 to day 6 postinfection. Particulars: route intraperitoneal. Type of data set: functional. Put shortly:
(§1)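 STIB900 acute mouse model. Dosing was intraperitoneal, daily for four days, in DMSO diluted with water to 10% final DMSO. An infected untreated control group was kept. Tail blood was checked for parasitemia to day 60, and deaths were recorded to give mean survival days. Mice surviving and aparasitemic at day 60 counted as cured.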

In data set [4] the test system is Trypanosoma brucei rhodesiense. Kind of data set: Antitrypanosomal activity against Trypanosoma brucei rhodesiense STIB900 trypomastigotes infected in NMRI mouse assessed as survival and aparasitemic condition at 10 mg/kg, ip administered from day 3 to day 6 postinfection measured after 60 days postinfection. Type of data set: functional, organism-based. Also noted: dose 10 mg/kg. Put shortly:
(§2)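 STIB900 acute mouse model with 4 mice per group. Compound in DMSO diluted with water to a final 10% DMSO, given intraperitoneally once daily for four days. An infected, untreated control group was included. Tail blood checked for parasitemia until day 60. Mice alive and aparasitemic at day 60 counted as cured; deaths recorded for mean survival time.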

Another data set concerns L6. Kind of data set: Cytotoxicity against rat L6 cells after 70 hrs by alamar blue assay. Type of data set: cell-based. Particulars: L6, 70 h. Put shortly:
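L6 rat myoblasts, 4000 per well, in RPMI 1640 with 2 mM L-glutamine, HEPES, NaHCO₃ and 10% FBS. Exposed to serial dilutions (DMSO ≤1%) for 70 h at 37 °C in humidified 5% CO₂. Resazurin then added for 2-3 h; fluorescence read at ex 536/em 588 nm. IC50 from sigmoidal curves; two independent runs in duplicate.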
Background: The colour change of resazurin is a common sign of viable cells or microbes.

The subject of another data set is Plasmodium falciparum. Kind of data set: Antiprotozoal activity after 48 hrs against chloroquine-resistant Plasmodium falciparum K1 infected erythrocytes by [3H]hypoxanthine uptake. Type of data set: functional, organism-based. Put shortly: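 Erythrocytic stages in infected human red cells (hematocrit 1.25%, parasitemia 0.3%) in supplemented RPMI 1640 with Albumax II. Serial dilutions incubated at 37 °C in 93% N2/4% CO2/3% O2. [3H]-hypoxanthine (0.5 µCi/well) added at 48 h, then 24 h more. Incorporation counted by scintillation. IC50 from sigmoidal curves; two independent runs in duplicate.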

A short description of data set [5]: Selectivity index, ratio of IC50 for rat L6 cells to IC50 for Trypanosoma brucei rhodesiense STIB900 trypomastigotes. Type of data set: toxicity, cell-based. Particulars: read-out: Ratio IC50. Put shortly: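 Ratio of L6 IC50 to STIB900 IC50. L6 cells: 4000/well in RPMI 1640 with 10% FBS, 70 h at 37 °C. Bloodstream forms: 2000/well in supplemented MEM with 15% horse serum, 70 h at 37 °C. Both read by Alamar blue fluorescence; IC50s from sigmoidal curves, two independent runs in duplicate.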

Data set [6] deals with Trypanosoma brucei rhodesiense. Kind of data set: Antitrypanosomal activity against Trypanosoma brucei rhodesiense STIB900 trypomastigotes infected in NMRI mouse assessed as mouse survival at 20 mg/kg, ip administered from day 3 to day 6 postinfection. Particulars: route intraperitoneal. In kind it is functional. Put shortly:
as §1

For data set [7], the system named is Trypanosoma brucei rhodesiense. Kind of data set: Antiprotozoal activity against Trypanosoma brucei rhodesiense STIB900 trypomastigotes after 70 hrs by alamar blue assay. In kind it is functional, organism-based. Put shortly: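 Bloodstream forms, 2000 per well, in MEM with Earle's salts plus 0.2 mM 2-mercaptoethanol, 1 mM pyruvate, 0.5 mM hypoxanthine and 15% heat-inactivated horse serum. Exposed to serial dilutions (DMSO ≤1%) for 70 h at 37 °C in 5% CO₂. Resazurin then added for a further 2-6 h. IC50 from sigmoidal curves; two independent runs in duplicate.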

In a further data set the test system is Leishmania donovani. Kind of data set: Antiprotozoal activity against Leishmania donovani MHOM/SD/62/1S-CL2D axenic amastigotes after 72 hrs. Type of data set: functional, organism-based. Put shortly: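 L. donovani axenic amastigotes, adapted from promastigotes and grown in amastigote medium at 37 °C. 6 × 10⁴ parasites per well with 2-fold compound dilutions (DMSO ≤1%), incubated 72 h at 37 °C in humidified 5% CO₂. Growth read by tetrazolium (CellTiter) absorbance at 490 nm. IC50 from a four-parameter dose-response fit. Average of duplicate determinations.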

The subject of data set [8] is Trypanosoma brucei rhodesiense. Kind of data set: Antitrypanosomal activity against Trypanosoma brucei rhodesiense STIB900 trypomastigotes infected in NMRI mouse assessed as survival and aparasitemic condition at 2 mg/kg, ip administered from day 3 to day 6 postinfection measured after 60 days postinfection. In kind it is functional, organism-based. On the set-up: dose 2 mg/kg.

In data set [9] the test system is Trypanosoma brucei rhodesiense. Kind of data set: Antitrypanosomal activity against Trypanosoma brucei rhodesiense STIB900 trypomastigotes infected in NMRI mouse assessed as survival and aparasitemic condition at 8 mg/kg, ip administered from day 3 to day 6 postinfection measured after 60 days postinfection. Type of data set: functional, organism-based. Also noted: dose 8 mg/kg.

Data set [10] relates to Trypanosoma brucei rhodesiense. Kind of data set: Antitrypanosomal activity against Trypanosoma brucei rhodesiense STIB900 trypomastigotes infected in NMRI mouse assessed as mouse survival at 1 mg/kg, ip administered from day 3 to day 6 postinfection. Type of data set: functional. Particulars: route intraperitoneal.
In data set [11] the test system is Trypanosoma brucei rhodesiense. Kind of data set: Antitrypanosomal activity against Trypanosoma brucei rhodesiense STIB900 trypomastigotes infected in NMRI mouse assessed as mouse survival at 2 mg/kg, ip administered from day 3 to day 6 postinfection. Type of data set: functional. Particulars: route intraperitoneal.
Data set [12] concerns Trypanosoma brucei rhodesiense. Kind of data set: Antitrypanosomal activity against Trypanosoma brucei rhodesiense STIB900 trypomastigotes infected in NMRI mouse assessed as mouse survival at 8 mg/kg, ip administered from day 3 to day 6 postinfection. In kind it is functional. Particulars: route intraperitoneal.
The subject of the next data set is Mus musculus. Kind of data set: Toxicity in NMRI mouse infected with Trypanosoma brucei rhodesiense STIB900 trypomastigotes at 20 mg/kg, ip administered from day 3 to day 6 postinfection. On the set-up: dose 20 mg/kg, route intraperitoneal. Type of data set: organism-based. Particulars: in vivo.
Data set [13] relates to Trypanosoma brucei rhodesiense. Kind of data set: Antitrypanosomal activity against Trypanosoma brucei rhodesiense STIB900 trypomastigotes infected in NMRI mouse assessed as survival and aparasitemic condition at 20 mg/kg, ip administered from day 3 to day 6 postinfection measured after 60 days postinfection. Type of data set: functional, organism-based. On the set-up: dose 20 mg/kg. Put shortly:
as §2

Data set [14] deals with Trypanosoma brucei rhodesiense. Kind of data set: Antitrypanosomal activity against Trypanosoma brucei rhodesiense STIB900 trypomastigotes infected in NMRI mouse assessed as survival and aparasitemic condition at 5 mg/kg, ip administered from day 3 to day 6 postinfection measured after 60 days postinfection. Type of data set: functional, organism-based. On the set-up: dose 5 mg/kg. Put shortly: as §2

Data set [15] relates to Trypanosoma brucei rhodesiense. Kind of data set: Antitrypanosomal activity against Trypanosoma brucei rhodesiense STIB900 trypomastigotes infected in NMRI mouse assessed as mouse survival at 5 mg/kg, ip administered from day 3 to day 6 postinfection. Particulars: route intraperitoneal. Type of data set: functional. Put shortly:
as §1

By IC50 is commonly meant the concentration that gives 50% inhibition. A low value points to greater potency.

For the compound `Cl.Cl.c1cc(C2=NCCN2)ccc1OCCCOc1ccc(C2=NCCN2)cc1`, the selectivity ratio in [1] amounted to 26; in [2] it was 7530; in [5], 685. Further, the Survival is 22.8 days in data set [3] and above 51 days in data set [6]. The outcome in data set [4] was inactive. Further, the concentration for half-maximal inhibition (IC50) in the data set with L6 is 75300 nM; with Plasmodium falciparum, 10 nM; in data set [7] it was 110 nM; in the data set with Leishmania donovani, 2880 nM.
In the case of `Cl.Cl.N=C(N)c1cccc(OCCCCOc2cccc(C(=N)N)c2)c1`, the selectivity ratio in data set [1] was 4; in [2] it was 762; in data set [5], 286. Further, the Survival in data set [3] is 20 days; in data set [6] it was above 43 days. In data set [4], the outcome was inactive. For the same compound, the IC50 in the data set with L6 amounted to 16000 nM; in the data set with Plasmodium falciparum, 21 nM; in data set [7] it was 56 nM; in the data set with Leishmania donovani, 4460 nM.
On to `Nc1nc(N)nc(Nc2ccc([As]3SCC(CO)S3)cc2)n1` (configuration not stated) [MELARSOPROL], for which the result in data set [8] and in data set [9] was Active. Further, the Survival in data set [10] is above 51.5 days; in data set [11], above 60 days; in data set [12], above 60 days.
For the compound `CCOC(=O)c1cc(C(=N)NC(C)C)ccc1OCCCCCOc1ccc(C(=N)NC(C)C)cc1C(=O)OCC.Cl.Cl`, the selectivity ratio was 2 in data set [1], above 10800 in data set [2] and above 2740 in data set [5]. Moreover, the Activity entry with Mus musculus is “Toxic”. Moreover, the IC50 in the data set with L6 is above 140000 nM; in the data set with Plasmodium falciparum it was 13 nM; in data set [7], 51 nM; in the data set with Leishmania donovani, 55900 nM. Further, the Survival in data set [6] is 5.5 days. Moreover, the outcome in [13] was inactive.
Turning to `COc1cc(C2=NCCN2)ccc1OCCCCCOc1ccc(C2=NCCN2)cc1OC.Cl.Cl`, the selectivity ratio was above 4 in data set [1], above 8320 in [2] and above 3950 in [5]. For the same compound, in [3], the Survival was above 31.8 days. Moreover, the outcome in [4] was inactive. Further, the IC50 in the data set with L6 is above 158000 nM; in the data set on Plasmodium falciparum, 19 nM; in data set [7], 40 nM; in the data set with Leishmania donovani it was 36300 nM.
Turning to `Cl.Cl.Cl.Cl.N=C(N)c1ccc(OCCCCOc2ccc(C(=N)N)cc2Cl)c(Cl)c1`, the selectivity ratio worked out at 5 in [1], 574 in data set [2] and 260 in [5]. For the same compound, the Survival in data set [3] was 22 days; in data set [6], above 41.5 days. The outcome in data set [4] was inactive. Moreover, the IC50 with L6 turned out to be 10900 nM; in the data set on Plasmodium falciparum, 19 nM; in data set [7], 42 nM; in the data set on Leishmania donovani, 2130 nM.
For the compound `Cl.Cl.c1cc(C2=NCCN2)ccc1OCCCCOc1ccc(C2=NCCN2)cc1`, the result in [14] was inactive. Also, the values for the selectivity ratio in [1], in data set [2] and in [5] were 20, 2020 and 257, respectively. The IC50 with L6 stood at 62700 nM; in the data set with Plasmodium falciparum, 31 nM; in data set [7], 244 nM; in the data set with Leishmania donovani, 3060 nM. Moreover, the Survival is above 41.5 days in data set [6] and 7.8 days in data set [15].
As to `COc1cc(C(=N)N)ccc1OCCCCOc1ccc(C(=N)N)cc1OC.Cl.Cl`, the selectivity ratio is above 5 in data set [1], above 4250 in [2] and above 693 in [5]. Moreover, the Survival in data set [3] amounted to 17.5 days. For the same compound, in [4], the result was inactive. The concentration for half-maximal inhibition (IC50) in the data set on L6 was above 187000 nM; in the data set on Plasmodium falciparum, 44 nM; in data set [7], 270 nM; in the data set with Leishmania donovani it was 38100 nM.
For the compound `COc1cc(C2=NCCN2)ccc1OCCCCOc1ccc(C2=NCCN2)cc1OC.Cl.Cl`, the selectivity ratio is above 4 in [1], above 8200 in data set [2] and above 2410 in data set [5]. Besides, in [3], the Survival was 18.3 days. Moreover, the outcome in [4] was inactive. The IC50 with L6 was above 164000 nM; in the data set on Plasmodium falciparum, 20 nM; in data set [7], 68 nM; in the data set with Leishmania donovani it was 38900 nM.
